ChEMBL document CHEMBL1134539, “Significance of asymmetric sites in choosing siderophores as deferration agents” (J Med Chem, 2001)
Values joined by “and” are separate entries in the source; they are usually repeats but may differ in a detail not shown here. Equal entries are not always repeated.

Experiments:
Paracoccus denitrificans [1] = experiment: Michaelis-Menten constant for accumulation of [55Fe]-labeled high-affinity component complexes by Paracoccus denitrificans; type: functional, organism-based
In short: (§1)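 Late log-phase P. denitrificans (ATCC 17741), grown in defined low-iron medium with 0.5 μM Fe(III), washed and resuspended in transport buffer to OD660 1.00. Suspensions were preincubated 15 min at 30 °C with shaking before [55Fe] ferric chelate was added at 0.1–5.0 μM. Samples were taken every 20 s for 2 min, stopped in chilled buffer, filtered, rinsed and scintillation counted. Initial rates were expressed per mg protein, and Km and Vmax were taken from Lineweaver–Burk fits.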

Paracoccus denitrificans [2] = experiment: Michaelis-Menten constant for accumulation of [55Fe]-labeled low-affinity component complexes by Paracoccus denitrificans; type: functional, organism-based; in short: as §1
Paracoccus denitrificans [3] = experiment: Maximum velocity of accumulation of [55Fe]-labeled high-affinity component complexes by Paracoccus denitrificans; type: functional, organism-based; design: unit not given here; in short: as §1
Paracoccus denitrificans [4] = experiment: Maximum velocity of accumulation of [55Fe]-labeled low-affinity component complexes by Paracoccus denitrificans; type: functional, organism-based; design: unit not given here; in short: as §1
[5] = Iron clearance was stimulated by the compound was expressed as % distribution of excreted Fe in urine by subcutaneous dose of 150 umol/kg; type: ADME; details: in vivo, sc
In short: (§2)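 Non-iron-overloaded, bile duct-cannulated male Sprague–Dawley rats (about 400 g), housed in metabolic cages with free access to water. Single sc injection at 150 µmol/kg. Bile was collected at 3-h intervals for 48 h and urine every 24 h. Excreted iron was apportioned between bile and urine.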

[6] = Iron clearance was stimulated by the compound was expressed as % distribution of excreted Fe in bile by subcutaneous dose of 150 umol/kg; type: ADME; details: in vivo, sc; in short: as §2
Rattus norvegicus = experiment: Iron clearance was stimulated by the compound was expressed as % efficiency by subcutaneous dose of 150 umol/kg; type: functional
In short: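 Bile duct-cannulated, non-iron-overloaded male Sprague–Dawley rats (about 400 g) were kept in metabolic cages and given one sc dose of 150 µmol/kg. Bile was collected every 3 h and urine every 24 h over 48 h. Efficiency is the excreted iron minus that of control animals, divided by the theoretical iron excretion from dose and coordination chemistry.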

SMILES | Km (Paracoccus denitrificans [1]) | Km (Paracoccus denitrificans [2]) | Vmax (Paracoccus denitrificans [3]) | Vmax (Paracoccus denitrificans [4]) | Distribution of excreted Fe [5] | Distribution of excreted Fe [6] | Efficiency (Rattus norvegicus)
C[C@H]1OC(c2cccc(O)c2O)=N[C@@H]1C(=O)N(CCCCNC(=O)c1cccc(O)c1O)CCCCNC(=O)c1cccc(O)c1O | 0.17 µM | 1 µM | 138 | 229 |  |  | 
C[C@@H]1OC(c2cccc(O)c2O)=N[C@H]1C(=O)N(CCCNC(=O)c1cccc(O)c1O)CCCNC(=O)c1cccc(O)c1O |  | 3.5 µM |  | 96 | 9.2% | 90.8% | 16%
C[C@H]1OC(c2cccc(O)c2O)=N[C@@H]1C(=O)N(CCCCNC(=O)c1cccc(O)c1O)CCCNC(=O)c1cccc(O)c1O | 0.11 µM | 0.55 µM and 0.53 µM | 157 and 153 | 245 and 247 |  |  | 
C[C@H]1OC(c2cccc(O)c2O)=NC1C(=O)N(CCCNC(=O)c1cccc(O)c1O)CCCNC(=O)c1cccc(O)c1O (stereo not given in full) | 0.23 µM | 2.2 µM | 129 | 413 | 15.4% | 84.6% | 13.8%
